Source: ChEMBL document CHEMBL4340573, “New pyrazolopyrimidine derivatives as Leishmania amazonensis arginase inhibitors” (Bioorg Med Chem, 2019)
Calls of active or inactive are those of the source. The rule behind the calls is not given here.

Assays:
[1] = target: Arginase (Leishmania amazonensis) (UniProt O96394); experiment: Inhibition of recombinant Leishmania amazonensis arginase expressed in Escherichia coli at 100 uM using L-arginine as substrate relative to control
Summary of the method: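 Recombinant LaARG was expressed in E. coli. Single-point screen: 100 µM compound with 50 mM L-arginine in 50 mM CHES, pH 9.5. DMSO stocks (70 mM) were diluted to 1 mM in deionized water before assay. Run in triplicate in two independent experiments.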

Leishmania amazonensis [2] = experiment: Antileishmanial activity against Leishmania amazonensis LTB0016 amastigotes assessed as induction of parasite morality at 30 uM incubated for 48 hrs by Alamar blue dye based assay relative to control; assay type: functional; conditions: LTB0016, 48 h
Summary of the method: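 Amastigotes purified by mechanical dissociation in RPMI from paw skin lesions of male Swiss Webster mice 30 days after subcutaneous infection with 10^6 amastigotes. Parasites at 10^6/well exposed 48 h at 32 °C, 5% CO2, with compound up to 30 µM (DMSO ≤0.6% final). Then 24 h with 10% AlamarBlue, OD read at 570-600 nm; pentamidine as reference.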

Arginase [3] = target: T1, Arginase (Leishmania amazonensis, UniProt O96394); experiment: Inhibition of recombinant Leishmania amazonensis arginase expressed in Escherichia coli using L-arginine as substrate
Summary of the method: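 Recombinant E. coli-expressed LaARG was run with L-arginine at 25, 50 and 100 mM separately. Inhibitor was 200 to 0.05 µM by 4-fold serial dilution, in triplicate in two independent experiments. IC50 came from nonlinear sigmoidal regression of log dose versus enzyme activity; reported IC50 values are at 50 mM substrate.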

[4] = (§1) Cytotoxicity against Swiss mouse peritoneal macrophages assessed as reduction in cell viability incubated for 48 hrs by MTT assay; assay type: cell-based, Peritoneal macrophage; conditions: Swiss, peritoneal macrophages, read-out: LC50
Summary of the method: (§2)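 Peritoneal cells harvested in RPMI 96 h after 3% thioglycolate (1 mL) in male Swiss mice (18-20 g). Plated at 10^5 cells/well in RPMI 1640 with 10% FBS and 2 mM glutamine. After 24 h, exposed to compound up to 200 µM, 48 h, 37 °C, 5% CO2. MTT 0.45 mg/mL added for 4 h, OD at 570. LC50 derived; at least 2 runs in triplicate.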

[5] = target: Arginase (Leishmania amazonensis) (UniProt O96394); experiment: Uncompetitive inhibition of recombinant Leishmania amazonensis arginase expressed in Escherichia coli assessed as dissociation constant for ternary complex enzyme-substrate-inhibitor using L-arginine as substrate by Dixon or Cornish-Bowden plot analysis
Summary of the method: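 Kinetics on recombinant LaARG used L-arginine at 25, 50 and 100 mM, each with three inhibitor concentrations. Points are the mean of three independent experiments run in duplicate. Mechanism came from linear-regression Dixon and Cornish-Bowden plots. Kis (ESI complex dissociation constant) was taken from the intersection of lines on the Cornish-Bowden plot.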

Arginase [6] = target: T1, Arginase; experiment: Non-competitive inhibition of Leishmania amazonensis arginase using L-arginine as substrate incubated for 15 mins
Peritoneal macrophage = experiment: as §1; assay type: cell-based; conditions: peritoneal macrophage, 48 h; summary of the method: as §2
[7] = target: Arginase (Leishmania amazonensis) (UniProt O96394); experiment: Competitive inhibition of recombinant Leishmania amazonensis arginase expressed in Escherichia coli using 25 to 100 mM L-arginine levels
Leishmania amazonensis [8] = experiment: Antileishmanial activity against Leishmania amazonensis LTB0016 amastigotes assessed as induction of parasite morality incubated for 48 hrs by Alamar blue dye based assay relative to control; assay type: functional, organism-based; conditions: LTB0016, 48 h
Summary of the method: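 Free amastigotes (LTB0016) were purified by mechanical dissociation in RPMI from paw skin lesions of male Swiss Webster mice 30 days after s.c. infection with 10^6 amastigotes. Parasites at 10^6/well were exposed to compounds up to 30 µM for 48 h at 32 °C in 5% CO2. AlamarBlue (10%) was then added for 24 h at 32 °C and OD read at 570-600 nm. Final DMSO was ≤0.6%.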

| Structure (SMILES) | inhibition [1] | mortality at 30 µM (Leishmania amazonensis [2]) | IC50 (Arginase [3]) | CC50 at 48 h [4] | K [5] | IC50 (Arginase [6]) | Ki (Arginase [6]) | LC50 (Peritoneal macrophage) | inhibition [7] | EC50 (Leishmania amazonensis [8]) |
| --- | --- | --- | --- | --- | --- | --- | --- | --- | --- | --- |
| NC(=S)NNc1ncnc2c1cnn2-c1ccc(F)cc1 | 36.4% | 20 to 30% | > 100 µM | > 200 µM | – | – | – | – | – | – |
| Cc1cc(NNC(N)=S)n2nc(C(F)(F)F)nc2n1 | 81% | 20 to 30% | 16.5 µM | > 200 µM | 17 µM | 16.5 µM | 17 µM | – | – | – |
| Cc1ccc(-n2ncc3c(NNC(N)=S)ncnc32)cc1 | 42.2% | – | > 100 µM | – | – | – | – | Nd(Insoluble) | – | – |
| NC(=S)NNc1ncnc2c1cnn2-c1ccc(C(F)(F)F)cc1 | 73.8% | 20 to 30% | 47 µM | > 200 µM | 29 µM | – | – | – | inactive | – |
| N=C(N)c1ccc(OCCCCCOc2ccc(C(=N)N)cc2)cc1 [PENTAMIDINE] | – | – | – | 17.2 µM | – | – | – | – | – | 0.8 µM |
| NC(=S)NNc1ncnc2c1cnn2-c1ccc(Cl)cc1 | 46% | 20 to 30% | > 100 µM | > 200 µM | – | – | – | – | – | – |
| N#Cc1ccc(-n2ncc3c(NNC(N)=S)ncnc32)cc1 | 59.8% | – | 100 µM | – | – | – | – | Nd(Insoluble) | – | – |
| NC(=S)NNc1ncnc2c1cnn2-c1ccccc1 | 74.3% | 20 to 30% | 12 µM | > 200 µM | 8.5 µM | – | – | – | inactive | – |
